Experimental data collected from several papers.
AVPR2: Vasopressin V2 receptor (AVPR2, Homo sapiens, UniProt P30518)
HTR1E: 5-hydroxytryptamine receptor 1E (HTR1E, Homo sapiens, UniProt P28566)

Compound | target | test | EC50 [µM]
CC1=NN(/C(=N\c2ccccc2F)Nc2nnc(C)s2)C(c2ccc(C)cc2)S1 (stereo not drawn) | AVPR2 | cAMP, positive allosteric modulator | 41.4
CN1CCN2c3ncccc3Cc3ccccc3C2C1 (stereo not drawn) | HTR1E | G protein activation, agonist, BRET | 0.755
CC1=NN(/C(=N/c2nnc(C)s2)Nc2ccc(C)c(C)c2)C(c2ccc(F)c(C(F)(F)F)c2)S1 (stereo not drawn) | AVPR2 | cAMP, positive allosteric modulator | > 50
CN(C)CCOC1=Cc2ccccc2Sc2ccc(Cl)cc21 | HTR1E | G protein activation, agonist, BRET | 0.622
CC(C)=CCNc1ncnc2c1ncn2[C@@H]1O[C@H](CO)[C@@H](O)[C@H]1O | Adenosine receptor A3 (ADORA3, Homo sapiens, UniProt P0DMS8, V169L) | G protein activation, agonist | 1.2
CCCc1ccc(/N=C(/Nc2nnc(C)s2)N2N=C(C)SC2c2ccc(C)cc2)cc1 (stereo not drawn) | AVPR2 | cAMP, positive allosteric modulator | 3.9
CC(C)=CCn1cnc(=N)c2[nH]cnc21 | G-protein coupled receptor 84 (GPR84, Homo sapiens, UniProt Q9NQS5) | cAMP, agonist, luciferase | 32
CN(C)c1ncnc2c1ncn2[C@@H]1O[C@H](CO)[C@@H](O)[C@H]1O | Adenosine receptor A3 (ADORA3, Homo sapiens, UniProt P0DMS8, I253Q) | G protein activation, agonist | 46
COc1ccccc1N1CCN(CCCCN2C(=O)c3ccccc3C2=O)CC1 | HTR1E | G protein activation, agonist, BRET | 2.17
